Screening results as filed in PubChem.
FXN GAA850 act: FXN promoter activators, primary screen, cell-based, luciferase luminescence, HEK293 lucGAA850; HEK293 lucGAA850 FXN promoter luciferase reporter, 24 h; percent of 10 µM SAHA response; activation, % at 6 µM; 0.56% of 360,000 active;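 active means activation above the average of all compounds screened plus 3 SD, cutoff fixed separately per campaign, cut at about 7.5% in these data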
GASC-1 inh: inhibitors of GASC-1 histone demethylase, primary screen, biochemical, fluorescence, DELFIA europium | Lysine-specific demethylase 4C (Homo sapiens), Q9H3R0 | GST-JMJD2C(1-420) H3K9me3 demethylation | inhibition, % at 2.35 µM | 0.069% of 330,000 active | AID 2099, 2009;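 active means more than half of a compound's replicate wells show inhibition beyond 50%, single wells judged on their own value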;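 further: signal counts dimethyl H3K9 product captured on neutravidin plate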
SR-BI uptake up: activators of SR-BI mediated DiI-HDL uptake, primary screen, ldlA[mSR-BI] CHO cells, DiI fluorescence. 3 h; 100 = double the neutral-control signal. activation, % at 12.5 µM. 0.096% of 320,000 active. AID 504775, 2011;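 active means mean replicate activation of at least 60% and every replicate at or above 60%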
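System: CHO ldlA[mSR-BI] cells / Medium: HEPES-buffered (25 mM, pH 7.4) F12 plus 0.5% BSA / Probe or stimulus: labelled HDL, 10 µg/mL / Doses: single compound concentration, delivered by pin transfer / Schedule: 3 h, 37 °C / Measured by: DiI fluorescence, bottom read / Measure: cell-associated DiI fluorescence as measure of HDL uptake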
SR-BI DiI inh: inhibitors of SR-BI mediated HDL lipid uptake, primary screen, ldlA[mSR-BI] cells, fluorescence, single point | ldlA[mSR-BI] CHO cells, DiI-HDL uptake fluorescence, 3 h | inhibition, % at 12.5 µM | Scavenger receptor class B member 1 (Mus musculus), Q61009 | 0.96% of 320,000 active;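 active means mean replicate inhibition of at least 70% and a set share of replicates each scoring 70 or more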
Target sequence (Q61009 whole entry, looked up): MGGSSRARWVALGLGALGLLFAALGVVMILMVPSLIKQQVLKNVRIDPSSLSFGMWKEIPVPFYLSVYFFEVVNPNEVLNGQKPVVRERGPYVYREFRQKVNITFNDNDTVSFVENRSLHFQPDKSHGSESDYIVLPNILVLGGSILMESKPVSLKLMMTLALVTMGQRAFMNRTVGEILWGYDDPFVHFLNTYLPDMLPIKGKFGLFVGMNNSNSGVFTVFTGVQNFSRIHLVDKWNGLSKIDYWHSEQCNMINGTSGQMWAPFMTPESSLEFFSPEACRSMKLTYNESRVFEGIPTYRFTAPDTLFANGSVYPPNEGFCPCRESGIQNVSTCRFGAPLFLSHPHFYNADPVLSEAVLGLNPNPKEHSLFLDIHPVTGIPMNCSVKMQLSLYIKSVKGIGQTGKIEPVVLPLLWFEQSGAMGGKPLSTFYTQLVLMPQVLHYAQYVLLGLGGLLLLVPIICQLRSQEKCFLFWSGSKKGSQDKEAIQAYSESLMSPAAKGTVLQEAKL
AHR act: AHR activators, primary screen, cell-based, luminescence, luciferase reporter, human. Aryl hydrocarbon receptor (Homo sapiens), P35869. AHR-responsive luciferase reporter cells. activation, % at 5 µM. 2.5% of 320,000 active. AID 2796, 2010; in the data active means activation above about 47%
Numbers stand for hits; i = inactive; ? = inconclusive; nt = not tested or not shown. A selection: hits, their analogues and other compounds. The true share with any hit is near 3.7%.

SMILES	FXN GAA850 act	GASC-1 inh	SR-BI uptake up	SR-BI DiI inh	AHR act
C(=C1/CCCC2=C1Nc1ncnn1C2c1ccccc1)/c1ccccc1 (stereo not drawn)	nt	i	nt	nt	i
Cc1ccc(NCC(=O)N/N=C/c2ccncc2)cc1	i	i	i	i	64.2
COC(=O)c1ccc(C(=O)OC)c(NC(=O)COC(=O)CC2CC3CCC2C3)c1 (stereo not drawn)	i	i	i	i	i
Cn1cccc1-c1cc(C(=O)N/N=C/c2cc(Br)ccc2O)[nH]n1	i	i	i	105.3	i
COc1ccc(NS(=O)(=O)c2cc(C(=O)NNC(=O)c3ccncc3)ccc2OC)c(OC)c1	i	i	nt	nt	i
Cc1ccc(C(=O)NNC(=O)c2ccc3ccccc3c2O)cc1	i	i	i	111.1	i
CC(=O)c1ccc(NC(=O)c2cc3ccccc3o2)cc1	i	i	i	i	i
O=C(Cc1cccc2ccccc12)N1CCCc2ccccc21	i	57.6	i	i	i
COc1ccccc1-c1nn2c(-c3ccco3)nnc2s1	i	i	i	i	i
COc1cccc(NC(=O)Cc2nc(-c3ccccc3)sc2-c2ccc(C)cc2)c1	i	i	i	86	i
CSc1n[nH]c2nc3c(c(=O)n12)C1(CCCC1)Cc1ccccc1-3	i	i	i	i	79
O=C(CN1C2=NCCCN2c2ccccc21)c1ccc(Cl)cc1Cl	i	i	i	i	59
O=C(Nc1ccc2c(c1)C(=O)NC2=O)c1cccc(C(F)(F)F)c1	i	i	i	i	53.2
CCOc1ccc(C(=O)C(C)OC(=O)Cn2c(C)csc2=O)cc1 (stereo not drawn)	i	i	i	i	i
CCOc1ccc(N=Cc2ccc3ccccc3c2)cc1	i	i	i	i	i
C[C@H](CO)N1C[C@H](C)[C@H](CN(C)S(=O)(=O)c2ccccc2)OCc2ccccc2-c2c(n(C)c3ccccc23)C1=O	i	nt	nt	nt	nt
CCC(=Cc1ccccc1OC)c1ccncc1	i	nt	i	i	nt
O=C(NNc1c2ccccc2nc2ccccc12)C12CC3CC(CC(C3)C1)C2	i	i	i	i	i
CCCc1cc(C(=O)Nc2cccnc2Cl)no1	i	?	i	i	i
CSCC[C@H](N)C(=O)N1CCC(C(=O)N[C@H](C(=O)NCc2ccccc2F)C(C)C)CC1	i	i	i	i	i
Cc1ccc(C)c(S(=O)(=O)N/N=C/c2ccc(F)cc2)c1	i	i	i	i	74
N=c1n(CC(=O)c2cccc([N+](=O)[O-])c2)c2ccccc2n1Cc1ccccc1	i	61	i	i	i
CCOCc1nnc(NC(=O)COc2ccc3c(c2)OCO3)s1	i	i	i	i	i
CC1(C)Cc2c(sc(/N=C/N3CCCC3)c2C#N)C(C)(C)N1	i	i	i	i	i
Cc1cc(F)ccc1NC(=O)CCc1c(C)nn(-c2ccc(N3CCCCC3)nn2)c1C	i	i	i	82.4	i
SMILES	FXN GAA850 act	GASC-1 inh	SR-BI uptake up	SR-BI DiI inh	AHR act
CN1CCN(C(=S)c2ccc(-c3cccc(Cl)c3Cl)o2)CC1	i	i	i	i	i
CC1(C)c2[nH]c3ccccc3c2C[C@@H]2C(=O)N(c3cc(F)ccc3F)C(=O)N21	i	i	i	77	i
NC(=O)CSc1nc2ccccc2c(=O)n1CCc1ccccc1	i	i	i	i	75
O=C(NCCO)C1(c2ccc(Cl)cc2)CCCC1	i	i	i	i	i
CCOc1cccc(CNc2ccc(O)cc2)c1OCc1ccccc1Cl	i	i	i	81	i
Cc1ccccc1NCc1nc2ccccc2n1C	i	i	i	i	79
CCCC(C)NC(=O)CN1C(=O)c2cccc3cccc1c23 (stereo not drawn)	i	i	i	i	i
COc1ccc(C(=O)NC2CCN(C(=O)NCc3ccccc3)CC2)cc1	i	i	i	i	i
COc1ccc2c(=O)c3c(=O)n(Cc4ccco4)c(-c4cc(OC)c(OC)c(OC)c4)nc3oc2c1	i	i	i	74	i
O=C1Nc2ccccc2/C1=C/C(=O)c1cccs1	i	i	i	i	118
COc1cc(C(=O)Oc2ccccc2/C=N/NC(=O)c2ccc(Cl)cc2)cc(OC)c1OC	i	i	i	117	i
COc1cccc(NC(=O)c2cc3ccccc3o/c2=N\O)c1	i	i	i	i	i
Cc1ccccc1OCc1nc(-c2ccc(NC(=O)c3ccc4c(c3)OCO4)cc2)no1	i	i	i	91	i
COc1ccc(C(=O)NNC(=O)c2ccc3ccccc3c2O)cc1	i	i	i	75.5	i
Cc1ccc(Nc2nc(N)c([N+](=O)[O-])c(N3CCCC(C)C3)n2)cc1C (stereo not drawn)	i	i	i	i	51.3
COc1ccccc1CCNC(=O)c1cc(-c2ccncc2)nc2ccc(Br)cc12	i	i	i	77	nt
COc1cc(C(=S)N2CCN(C(c3ccccc3)c3ccccc3)CC2)cc(OC)c1O	i	i	i	i	nt
C[C@H](CO)N1C[C@H](C)[C@@H](CN(C)C)Oc2c(NC(=O)CCCCCC(=O)Nc3ccccc3N)cccc2C1=O	i	i	i	i	i
C#CCOCCOCCOCCNc1nc(N2CCN(C(=O)CCCCCCCCCCNC(=O)Cn3cc(CCCCCN)nn3)CC2)nc(N2CCN(C(=O)CCCCCCCCCCNC(=O)[C@H]([C@@H](C)CC)n3cc(CCCCN=C(N)N)nn3)CC2)n1	i	nt	i	84.3	i
CC(CNC(=O)CCS(=O)(=O)c1ccc2c(c1)NC(=O)CO2)c1ccccc1 (stereo not drawn)	i	i	i	i	i
CO/N=C/NC(=O)NOCc1ncc(C(F)(F)F)cc1Cl	i	i	i	i	i
CCN1/C(=C\C(=S)Nc2ccccc2)Sc2ccccc21	i	i	i	80.5	i
COc1ccccc1C(=O)NC(CCSC)C(=O)NNC(=O)c1ccc(F)cc1 (stereo not drawn)	i	i	i	i	i
CCOC(=O)C1CCCN(C(=O)c2cc(-c3ccc(F)cc3)nc3ccccc23)C1 (stereo not drawn)	i	i	i	70	i
c1ccc2[nH]c(CSc3ncnc4c3oc3ccccc34)nc2c1	i	i	i	i	53
SMILES	FXN GAA850 act	GASC-1 inh	SR-BI uptake up	SR-BI DiI inh	AHR act
Cn1c(SCc2cccc(C(F)(F)F)c2)nnc1-c1ccco1	i	i	164	i	i
COc1ccccc1N=Cc1c(C)c(C#N)c2[nH]c3ccccc3n2c1=O	i	58	i	i	i
CC1CCCN(c2nc(NCc3ccco3)nc(N)c2[N+](=O)[O-])C1 (stereo not drawn)	i	i	i	i	i
CN(CC(=O)NCc1ccc(F)cc1)Cc1ccc(Br)cc1	i	i	nt	nt	i
N#Cc1nc(-c2cccs2)oc1N1CCOCC1	i	i	i	i	i
c1ccc(-c2nc(SCc3nc4ccccc4[nH]3)c3oc4ccccc4c3n2)cc1	i	nt	i	i	68
COc1ccc(OC)c(-c2cc(C(=O)Nc3sc4c(c3C#N)CCC(C)C4)c3ccccc3n2)c1 (stereo not drawn)	i	i	i	?	i
COc1ccc(COc2cc(-c3cccc(OC)c3)nc3ccc(NC(=O)c4ccc(N(C)C)cc4)cc23)cc1	i	i	i	90.3	i
COc1cccc(CC(=O)OCC(=O)c2cc(OC)c(OC)c(OC)c2)c1	i	i	i	i	i
COc1ccc(-n2cc(CNCCc3cscn3)c(-c3ccccc3Cl)n2)cc1	nt	51	nt	nt	i
Clc1ccsc1-c1ccnc(-n2cccc2)n1	i	i	nt	nt	57
COc1ccc(C)cc1NS(=O)(=O)c1ccc(NC(=O)CN(c2cc([N+](=O)[O-])ccc2C)S(C)(=O)=O)cc1	i	i	i	i	47.7
CCc1nc2c(OCc3ccc(Cl)cc3)cccn2c1N(C)C(=O)c1ccncc1	i	nt	nt	nt	nt
